Assay results: ChEMBL document CHEMBL2346495, “Evaluation of HIV-1 inhibition by stereoisomers and analogues of the sesquiterpenoid hydroquinone peyssonol A” (Bioorg Med Chem Lett, 2013)
pEC50: −log10 of the molar value.

Legend:
[1] = Cytotoxicity against human MT2 cells by XTT assay; format: cell-based
Procedure, shortened: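 Uninfected MT-2 cells, run in parallel with the antiviral screen, exposed to serially diluted compounds; viability read by XTT assay. CC50 averaged from two to four experiments.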

[2] = Therapeutic index, ratio of CC50 for human MT2 cells to EC50 for recombinant HIV1 expressing Rep-Rluc Sac II; format: cell-based; conditions: read-out: Ratio CC50/EC50
Procedure, shortened: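 Therapeutic index computed as CC50 (XTT viability of uninfected MT-2 cells, serial dilutions) over EC50 (luciferase output after 5-day infection of MT-2 cells with HIV-1 NL-Rluc in the presence of compounds). Each input is averaged from two to four experiments.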

[3] = system: Human immunodeficiency virus 1; assay: Antiviral activity against recombinant HIV1 expressing Rep-Rluc Sac II infected in human MT2 cells after 5 days by luciferase reporter gene assay; format: functional, organism-based; conditions: Human immunodeficiency virus 1, MT2, 120 h
Procedure, shortened: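 MT-2 human lymphocytes infected with recombinant HIV-1 NL-Rluc (Rep-Rluc Sac II) in the presence of compounds; 5-day incubation, then cells processed and virus growth quantified by expressed luciferase. EC50 values averaged from two to four experiments.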

SMILES	pEC50 [3]	CC50 [1]	selectivity ratio [2]
O=Cc1cc(O)c(CC2CCCCC2)cc1O	5.40	> 100 µM	> 25
CC1=CC[C@H]2C(C)(C)[C@@H](Br)CC[C@]2(C)[C@@H]1Cc1cc(O)c(C=O)cc1O	6.05	4 µM	4
CC1(C)[C@@H](Br)CC[C@@]2(C)[C@H]1CC[C@@](C)(O)[C@H]2CO	5.70	90 µM	44
CC1(C)CCC[C@@]2(C)[C@H]1CC[C@@]1(C)OC(=O)OC[C@@H]21	5.70	30 µM	17
CC1(C)[C@@H](Cl)CC[C@@]2(C)[C@H]1CC[C@@]1(C)OC(=O)OC[C@@H]21	5.00	40 µM	4
CC1(C)[C@@H](I)CC[C@@]2(C)[C@H]1CC[C@@]1(C)OC(=O)OC[C@@H]21	5.30	30 µM	6
CC(=O)OC[C@H]1[C@@]2(C)CC[C@H](Br)C(C)(C)[C@H]2CC[C@]1(C)O	4.40	> 100 µM	> 2
CC(=O)OC[C@@H]1[C@@]2(C)CC[C@H](Br)C(C)(C)[C@H]2CC[C@]1(C)O	4.70	70 µM	3
CC(=O)OC[C@H]1[C@@]2(C)CC[C@H](Br)C(C)(C)[C@@H]2CC[C@@]1(C)O	5.00	90 µM	8
CC1(C)[C@H]2CC[C@]3(C)OC(=O)OC[C@H]3[C@@]2(C)CC[C@@H]1Br	5.05	> 100 µM	> 11
CC1(C)[C@@H](Br)CC[C@]2(C)[C@H]3COC(=O)O[C@]3(C)CC[C@@H]12	5.00	> 100 µM	> 10
C=C1CC[C@@H]2C(C)(C)[C@@H](Br)CC[C@]2(C)[C@H]1Cc1cc(O)c(C=O)cc1O	6.30	4 µM	8
C=C1CC[C@H]2C(C)(C)[C@@H](Br)CC[C@]2(C)[C@H]1Cc1cc(O)c(C=O)cc1O	6.30	2 µM	4
CC1=CC[C@H]2C(C)(C)[C@@H](Br)CC[C@]2(C)[C@@H]1Cc1cc(O)c(CC(=O)O)cc1O [PEYSSONOIC ACID A]	4.30	> 100 µM	> 2
C=C1CC[C@H]2C(C)(C)[C@@H](Br)CC[C@]2(C)[C@@H]1Cc1cc(O)c(C=O)cc1O [PEYSSONOL A]	6.00	4 µM	4

More lines, in order of rising pEC50 [3], values ahead:

pEC50 [3]	SMILES	CC50 [1]	selectivity ratio [2]
5.00	Cc1cc(O)c(C=O)cc1O	30 µM	3
5.00	CC(=O)OC[C@@H]1[C@@]2(C)CC[C@H](Br)C(C)(C)[C@@H]2CC[C@@]1(C)O	40 µM	3
5.15	CC1(C)[C@H]2CC[C@]3(C)OC(=O)OC[C@@H]3[C@@]2(C)CC[C@@H]1Br	70 µM	9
5.40	CC1(C)[C@@H](Br)CC[C@@]2(C)[C@H]1CC[C@@]1(C)OC(=O)OC[C@@H]21	90 µM	23
6.00	CC1(C)[C@@H](Br)CC[C@@]2(C)[C@H]1CC[C@@]1(C)Oc3cc(C=O)c(O)cc3C[C@@H]21	5 µM	5
6.10	CC1=C(Cc2cc(O)c(C=O)cc2O)[C@@]2(C)CC[C@H](Br)C(C)(C)[C@@H]2CC1	4 µM	5
6.15	C=C1CC[C@@H]2C(C)(C)[C@@H](Br)CC[C@]2(C)[C@@H]1Cc1cc(O)c(C=O)cc1O	5 µM	7
